Results taken from ChEMBL document CHEMBL1121437, “Structure--antitubulin activity relationship in steganacin congeners and analogues. Inhibition of tubulin polymerization in vitro by (+/-)-isodeoxypodophyllotoxin” (J Med Chem, 1980).

The compounds below were run against Tubulin (Sus scrofa) (UniProt P02554+P02550) (assay: (§1) Tested for the inhibition of polymerization rate of tubulin microtubule assembly.).
Type: functional
In short: (§2)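 Porcine brain tubulin (three cycles, ca. 1 mg/mL, 15% MAPs) in 0.1 M MES, 0.5 mM MgCl2, 1 mM EGTA, 1 mM GTP, pH 6.6. Compound (from 10^-2 M DMSO stock) preincubated with tubulin 1 h at 37 °C, cooled to 4 °C for 30 min, then warmed to 37 °C. Turbidity followed at 350 nm. I50 = concentration halving maximum polymerization rate.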

Tubulin (Sus scrofa), sequence (P02550 whole entry, looked up): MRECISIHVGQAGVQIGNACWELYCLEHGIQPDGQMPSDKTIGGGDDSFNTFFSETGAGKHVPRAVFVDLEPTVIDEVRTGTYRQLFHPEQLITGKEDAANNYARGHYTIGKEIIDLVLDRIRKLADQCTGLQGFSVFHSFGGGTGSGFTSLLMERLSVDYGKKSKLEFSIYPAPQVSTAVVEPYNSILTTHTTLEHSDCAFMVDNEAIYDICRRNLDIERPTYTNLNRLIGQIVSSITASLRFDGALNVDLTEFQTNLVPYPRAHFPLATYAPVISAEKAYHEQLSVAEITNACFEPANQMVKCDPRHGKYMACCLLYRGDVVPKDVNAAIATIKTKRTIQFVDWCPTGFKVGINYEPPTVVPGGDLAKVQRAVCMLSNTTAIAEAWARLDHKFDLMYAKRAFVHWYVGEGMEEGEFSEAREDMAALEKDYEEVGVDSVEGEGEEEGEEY
Tubulin (Sus scrofa), sequence (P02554 whole entry, looked up): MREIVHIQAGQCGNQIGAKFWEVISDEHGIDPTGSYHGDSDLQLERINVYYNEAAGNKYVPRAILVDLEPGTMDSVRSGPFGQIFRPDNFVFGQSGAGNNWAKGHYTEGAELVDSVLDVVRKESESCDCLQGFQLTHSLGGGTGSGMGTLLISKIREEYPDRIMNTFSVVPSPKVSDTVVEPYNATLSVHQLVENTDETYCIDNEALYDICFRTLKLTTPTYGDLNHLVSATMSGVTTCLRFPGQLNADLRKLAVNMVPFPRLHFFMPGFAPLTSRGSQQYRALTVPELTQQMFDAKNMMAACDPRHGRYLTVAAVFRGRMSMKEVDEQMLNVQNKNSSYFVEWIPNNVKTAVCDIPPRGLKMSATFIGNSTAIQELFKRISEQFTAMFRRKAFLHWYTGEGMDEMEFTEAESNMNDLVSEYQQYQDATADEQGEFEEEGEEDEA

| SMILES | I20 | I30 |
| --- | --- | --- |
| COc1cc2c(c(OC)c1OC)-c1cc3c(cc1C[C@@H]1COC(=O)[C@H]1C2)OCO3 | 70 µM |  |
| COc1cc2c(c(OC)c1OC)-c1cc3c(cc1C[C@@H]1COC(=O)[C@@H]1C2)OCO3 |  | 700 µM |

These compounds were tested against T1, Tubulin (Sus scrofa, UniProt P02554+P02550) (assay: Binding affinity against tubulin using [3H]colchicine as radioligand).
Type: protein assay

| SMILES | Ki |
| --- | --- |
| COc1cc2c(c(OC)c1OC)-c1cc3c(cc1[C@@H](OC(C)=O)C1COC(=O)[C@H]1C2)OCO3 (stereo partly drawn) [STEGANACIN] | 10.5 µM |
| COc1cc2c(c(OC)c1OC)-c1cc3c(cc1C(=O)[C@@H]1COC(=O)[C@H]1C2)OCO3 (stereo in doubt; 5) | 178 µM |
| COc1cc([C@@H]2c3cc4c(cc3CC3COC(=O)[C@@H]32)OCO4)cc(OC)c1OC (mixture of isomers) | 201 µM |
| COc1cc2c(c(OC)c1OC)-c1cc3c(cc1C[C@@H]1COC(=O)[C@H]1C2)OCO3 | 100 µM |
| COc1cc(CC2CCOC2=O)c(-c2cc3c(cc2CO)OCO3)c(OC)c1OC (stereo not drawn) | 185 µM |
| COc1cc2c(c(OC)c1OC)-c1cc3c(cc1C[C@@H]1COC(=O)[C@@H]1C2)OCO3 | 32 µM |

These compounds were tested against T1, Tubulin (assay: as §1).
Type: functional
In short: as §2

| SMILES | I50 |
| --- | --- |
| COc1cc2c(c(OC)c1OC)-c1cc3c(cc1[C@@H](OC(C)=O)C1COC(=O)[C@H]1C2)OCO3 (stereo partly drawn) [STEGANACIN] | 3.5 µM |
| COc1cc([C@@H]2c3cc4c(cc3CC3COC(=O)[C@@H]32)OCO4)cc(OC)c1OC (mixture of isomers) | 2.1 µM |
| COc1cc2c(c(OC)c1OC)-c1cc3c(cc1C[C@@H]1COC(=O)[C@H]1C2)OCO3 | 60 µM |
| COc1cc2c(c(OC)c1OC)-c1cc3c(cc1C(=O)[C@@H]1COC(=O)[C@H]1C2)OCO3 (stereo in doubt; 17) | 162 µM |
| COc1cc2c(c(OC)c1OC)-c1cc3c(cc1C[C@@H]1COC(=O)[C@@H]1C2)OCO3 | 5 µM |

The next lines start with the values.

| I50 | SMILES |
| --- | --- |
| 125 µM | COc1cc2c(c(OC)c1OC)-c1cc3c(cc1C(=O)[C@@H]1COC(=O)[C@H]1C2)OCO3 (stereo in doubt; 5) |
| 375 µM | COc1cc2c(c(OC)c1OC)-c1cc3c(cc1C(=O)[C@@H]1COC(=O)[C@H]1C2)OCO3 (stereo in doubt; 13) |
| 110 µM | COc1cc2c(c(OC)c1OC)-c1cc3c(cc1C(=O)[C@@H]1COC(=O)[C@H]1C2)OCO3 (stereo in doubt; 9) |
| 450 µM | COc1cc2c(c(OC)c1OC)-c1cc3c(cc1C(=O)[C@@H]1COC(=O)[C@H]1C2)OCO3 (stereo in doubt; 12) |

The compounds below were run against T1, Tubulin (assay: Binding affinity against tubulin usingf [3H]-colchicine as radioligand).
Type: protein assay

| Ki | SMILES |
| --- | --- |
| […] | COc1cc2c(c(OC)c1OC)-c1cc3c(cc1C(=O)[C@@H]1COC(=O)[C@H]1C2)OCO3 (stereo in doubt; 9) |
